In ChEMBL document CHEMBL3351461, “Discovery of novel, dual mechanism ERK inhibitors by affinity selection screening of an inactive kinase” (J Med Chem, 2014):
pIC50, pKd: −log10 of the molar value. Active and inactive are the calls of the source. The rule behind the calls is not given here.

Tests used:
[1] = target: T1, Dual specificity mitogen-activated protein kinase kinase; MEK1/2 (Homo sapiens) (UniProt P36507+Q02750); assay: Binding affinity to phosphorylated MEK (unknown origin) by temperature dependent fluorescence (TdF) assay
[2] = target: T2, Mitogen-activated protein kinase 1 (Homo sapiens, UniProt P28482); assay: Inhibition of activated ERK2 (unknown origin) using IMAP peptide substrate after 30 mins by activated ERK2 assay
Summary of the method: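 IMAP fluorescence-polarization assay. Started with 1 μM substrate peptide (100 nM fluorescein-labelled) and 30 μM ATP. Run 30 min, stopped with IMAP beads, read after 30 min. N = 2.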

[3] = target: T1, Dual specificity mitogen-activated protein kinase kinase; MEK1/2 (Homo sapiens); assay: Binding affinity to unphosphorylated MEK (unknown origin) by temperature dependent fluorescence (TdF) assay
[4] = target: T2, Mitogen-activated protein kinase 1; assay: Binding to unphosphorylated ERK2 (unknown origin) by temperature dependent fluorescence (TdF) assay
[5] = target: Mitogen-activated protein kinase 1 (Mus musculus) (UniProt P63085); assay: Inhibition of inactive ERK2 (mouse) coupled with human MEK1 using IMAP peptide substrate after 30 mins by coupled ERK2 assay
[6] = target: T2, Mitogen-activated protein kinase 1; assay: Binding to phosphorylated ERK2 (unknown origin) by temperature dependent fluorescence (TdF) assay
[7] = target: Tyrosine-protein kinase JAK2 (Homo sapiens, UniProt O60674); assay: Inhibition of JAK2 (unknown origin)
[8] = target: Mitogen-activated protein kinase 3 (Homo sapiens) (UniProt P27361); assay: Inhibition of ERK1 phosphorylation in human A2058 cells after 4 hrs by immunoblotting analysis; assay type: cell-based
Summary of the method: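 A2058 cells treated 4 h at 37 °C with 0–10000 nM compound (150, 312, 625, 1250, 2500, 5000, 10000 nM). Equal-protein lysates immunoblotted for phospho-ERK1,2 and total ERK1,2, developed by ECL. A MEK inhibitor serves as positive control.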

[9] = target: Vascular endothelial growth factor receptor 1 (Homo sapiens, UniProt P17948); assay: Inhibition of VEGFR1 (unknown origin)
[10] = target: Serine/threonine-protein kinase PLK3 (Homo sapiens, UniProt Q9H4B4); assay: Inhibition of PLK3 (unknown origin)
[11] = target: Glycogen synthase kinase-3 beta (Homo sapiens, UniProt P49841); assay: Inhibition of GSK3beta (unknown origin)
[12] = target: Serine/threonine-protein kinase 3 (Homo sapiens, UniProt Q13188); assay: Inhibition of MST2 (unknown origin)
[13] = system: A2058; assay: Cytotoxicity against human A2058 cells expressing BRAF mutant after 3 days by proliferation assay; assay type: functional, cell-based; details: A2058, 72 h
Summary of the method: (§1)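 A2058, Colo-205 (2000 cells/well) or A375SM (1500 cells/well) in RPMI1640 with 10% FBS and penicillin–streptomycin, on collagen-coated plates. Cells attach for 2 h, then compound is added in DMSO (final 1.0% or 0.1%). Incubated 3 days at 37 °C, 5% CO2. Viability read by CellTiter-Glo luminescence.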

[14] = target: Tyrosine-protein kinase ABL1 (Homo sapiens, UniProt P00519); assay: Inhibition of ABL (unknown origin)
[15] = target: Ribosomal protein S6 kinase alpha-3 (Homo sapiens, UniProt P51812); assay: Inhibition of RSK2 (unknown origin)
[16] = target: Tyrosine-protein kinase Lck (Homo sapiens, UniProt P06239); assay: Inhibition of LCK (unknown origin)
[17] = target: Cyclin-dependent kinase 2 (Homo sapiens, UniProt P24941); assay: Inhibition of CDK2 (unknown origin)
[18] = target: Rho-associated protein kinase 2 (Homo sapiens, UniProt O75116); assay: Inhibition of ROCK2 (unknown origin)
[19] = target: Casein kinase I isoform delta (Homo sapiens, UniProt P48730); assay: Inhibition of CSNK1D (unknown origin)
[20] = target: Serine/threonine-protein kinase Chk1 (Homo sapiens, UniProt O14757); assay: Inhibition of CHK1 (unknown origin)
[21] = target: RAC-alpha serine/threonine-protein kinase (Homo sapiens, UniProt P31749); assay: Inhibition of AKT1 (unknown origin)
[22] = target: Mitogen-activated protein kinase 11 (Homo sapiens, UniProt Q15759); assay: Inhibition of p38beta (unknown origin)
[23] = Cytotoxicity against human A375SM cells expressing BRAF mutant after 3 days by proliferation assay; assay type: functional, cell-based; details: A375-SM, 72 h; summary of the method: as §1
[24] = system: A2058; assay: Inhibition of RSK phosphorylation in human A2058 cells after 4 hrs by immunoblotting analysis; assay type: cell-based
[25] = target: Serine/threonine-protein kinase B-raf (Homo sapiens, UniProt P15056); assay: Inhibition of B-RAF (unknown origin)
[26] = target: Dual specificity mitogen-activated protein kinase kinase 1 (Homo sapiens, UniProt Q02750); assay: Inhibition of MEK1 (unknown origin)
[27] = system: COLO 205; assay: Cytotoxicity against human COLO205 cells expressing BRAF mutant after 3 days by proliferation assay; assay type: functional, cell-based; details: COLO 205, 72 h; summary of the method: as §1
[28] = target: Cyclin-dependent kinase 4 (Homo sapiens, UniProt P11802); assay: Inhibition of CDK4 (unknown origin)
[29] = target: Hepatocyte growth factor receptor (Homo sapiens, UniProt P08581); assay: Inhibition of MET (unknown origin)
[30] = system: CHL-1; assay: Cytotoxicity against human CHL-1 cells expressing wild type BRAF after 3 days by proliferation assay; assay type: functional, cell-based; details: CHL-1, 72 h
[31] = target: Testis-specific serine/threonine-protein kinase 2 (Homo sapiens, UniProt Q96PF2); assay: Inhibition of TSSK2 (unknown origin)
[32] = target: Receptor-type tyrosine-protein kinase FLT3 (Homo sapiens, UniProt P36888); assay: Inhibition of FLT3 (unknown origin)
[33] = target: Ephrin type-B receptor 4 (Homo sapiens, UniProt P54760); assay: Inhibition of EPHB4 (unknown origin)
[34] = target: Serine/threonine-protein kinase Nek2 (Homo sapiens, UniProt P51955); assay: Inhibition of NEK2 (unknown origin)
[35] = target: Cyclin-dependent kinase 6 (Homo sapiens, UniProt Q00534); assay: Inhibition of CDK6 (unknown origin)
[36] = target: Protein kinase C alpha type (Homo sapiens, UniProt P17252); assay: Inhibition of PKCA (unknown origin)
[37] = target: Inhibitor of nuclear factor kappa-B kinase subunit beta (Homo sapiens, UniProt O14920); assay: Inhibition of IKKbeta (unknown origin)
[38] = target: Interleukin-1 receptor-associated kinase 4 (Homo sapiens, UniProt Q9NWZ3); assay: Inhibition of IRAK4 (unknown origin)
[39] = target: Epidermal growth factor receptor (Homo sapiens, UniProt P00533); assay: Inhibition of EGFR (unknown origin)
[40] = target: Insulin-like growth factor 1 receptor (Homo sapiens, UniProt P08069); assay: Inhibition of IGF1R (unknown origin)

T1 sequence (P36507 whole entry, looked up): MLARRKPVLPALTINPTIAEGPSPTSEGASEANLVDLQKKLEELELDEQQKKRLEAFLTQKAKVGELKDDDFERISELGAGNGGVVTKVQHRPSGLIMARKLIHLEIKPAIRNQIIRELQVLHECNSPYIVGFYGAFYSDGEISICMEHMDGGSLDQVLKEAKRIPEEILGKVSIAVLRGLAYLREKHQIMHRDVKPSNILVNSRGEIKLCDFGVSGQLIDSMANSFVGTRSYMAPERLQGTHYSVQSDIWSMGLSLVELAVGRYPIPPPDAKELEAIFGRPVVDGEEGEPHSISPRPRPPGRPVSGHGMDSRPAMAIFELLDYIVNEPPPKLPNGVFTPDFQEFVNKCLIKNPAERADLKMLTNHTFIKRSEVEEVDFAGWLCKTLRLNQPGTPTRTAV
T1 sequence (Q02750 whole entry, looked up): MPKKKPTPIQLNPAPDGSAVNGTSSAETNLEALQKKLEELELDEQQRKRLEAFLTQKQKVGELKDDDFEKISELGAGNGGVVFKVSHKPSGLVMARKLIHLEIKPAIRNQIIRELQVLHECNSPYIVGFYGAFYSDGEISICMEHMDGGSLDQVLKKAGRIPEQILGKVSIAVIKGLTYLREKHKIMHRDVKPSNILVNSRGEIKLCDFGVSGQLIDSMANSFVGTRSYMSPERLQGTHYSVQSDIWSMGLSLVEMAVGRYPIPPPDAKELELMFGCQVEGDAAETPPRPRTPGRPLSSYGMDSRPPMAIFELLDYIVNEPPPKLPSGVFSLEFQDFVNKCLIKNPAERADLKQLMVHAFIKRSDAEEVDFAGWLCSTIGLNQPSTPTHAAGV
T2 sequence (P28482 whole entry): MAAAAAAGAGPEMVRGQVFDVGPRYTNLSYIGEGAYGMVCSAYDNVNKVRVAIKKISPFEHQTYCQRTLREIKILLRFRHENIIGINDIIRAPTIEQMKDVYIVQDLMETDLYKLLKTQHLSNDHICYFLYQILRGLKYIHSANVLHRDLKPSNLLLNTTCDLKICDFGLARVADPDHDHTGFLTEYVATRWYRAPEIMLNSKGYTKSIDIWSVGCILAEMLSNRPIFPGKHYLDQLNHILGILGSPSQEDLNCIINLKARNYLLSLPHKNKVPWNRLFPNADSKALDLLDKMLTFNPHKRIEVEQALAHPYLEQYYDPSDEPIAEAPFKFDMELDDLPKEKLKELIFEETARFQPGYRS
Sequence of Mitogen-activated protein kinase 1 (Mus musculus) (P63085 whole entry, looked up): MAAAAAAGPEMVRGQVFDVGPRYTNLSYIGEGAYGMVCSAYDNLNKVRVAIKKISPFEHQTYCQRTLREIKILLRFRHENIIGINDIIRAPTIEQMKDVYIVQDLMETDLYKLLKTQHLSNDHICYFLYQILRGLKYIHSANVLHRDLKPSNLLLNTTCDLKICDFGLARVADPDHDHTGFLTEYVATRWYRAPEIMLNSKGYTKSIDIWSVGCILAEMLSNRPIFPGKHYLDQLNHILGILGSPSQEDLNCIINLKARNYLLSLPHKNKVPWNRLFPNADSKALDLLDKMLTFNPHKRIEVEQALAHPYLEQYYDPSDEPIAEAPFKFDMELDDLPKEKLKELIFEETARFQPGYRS
Sequence of Hepatocyte growth factor receptor (P08581 whole entry): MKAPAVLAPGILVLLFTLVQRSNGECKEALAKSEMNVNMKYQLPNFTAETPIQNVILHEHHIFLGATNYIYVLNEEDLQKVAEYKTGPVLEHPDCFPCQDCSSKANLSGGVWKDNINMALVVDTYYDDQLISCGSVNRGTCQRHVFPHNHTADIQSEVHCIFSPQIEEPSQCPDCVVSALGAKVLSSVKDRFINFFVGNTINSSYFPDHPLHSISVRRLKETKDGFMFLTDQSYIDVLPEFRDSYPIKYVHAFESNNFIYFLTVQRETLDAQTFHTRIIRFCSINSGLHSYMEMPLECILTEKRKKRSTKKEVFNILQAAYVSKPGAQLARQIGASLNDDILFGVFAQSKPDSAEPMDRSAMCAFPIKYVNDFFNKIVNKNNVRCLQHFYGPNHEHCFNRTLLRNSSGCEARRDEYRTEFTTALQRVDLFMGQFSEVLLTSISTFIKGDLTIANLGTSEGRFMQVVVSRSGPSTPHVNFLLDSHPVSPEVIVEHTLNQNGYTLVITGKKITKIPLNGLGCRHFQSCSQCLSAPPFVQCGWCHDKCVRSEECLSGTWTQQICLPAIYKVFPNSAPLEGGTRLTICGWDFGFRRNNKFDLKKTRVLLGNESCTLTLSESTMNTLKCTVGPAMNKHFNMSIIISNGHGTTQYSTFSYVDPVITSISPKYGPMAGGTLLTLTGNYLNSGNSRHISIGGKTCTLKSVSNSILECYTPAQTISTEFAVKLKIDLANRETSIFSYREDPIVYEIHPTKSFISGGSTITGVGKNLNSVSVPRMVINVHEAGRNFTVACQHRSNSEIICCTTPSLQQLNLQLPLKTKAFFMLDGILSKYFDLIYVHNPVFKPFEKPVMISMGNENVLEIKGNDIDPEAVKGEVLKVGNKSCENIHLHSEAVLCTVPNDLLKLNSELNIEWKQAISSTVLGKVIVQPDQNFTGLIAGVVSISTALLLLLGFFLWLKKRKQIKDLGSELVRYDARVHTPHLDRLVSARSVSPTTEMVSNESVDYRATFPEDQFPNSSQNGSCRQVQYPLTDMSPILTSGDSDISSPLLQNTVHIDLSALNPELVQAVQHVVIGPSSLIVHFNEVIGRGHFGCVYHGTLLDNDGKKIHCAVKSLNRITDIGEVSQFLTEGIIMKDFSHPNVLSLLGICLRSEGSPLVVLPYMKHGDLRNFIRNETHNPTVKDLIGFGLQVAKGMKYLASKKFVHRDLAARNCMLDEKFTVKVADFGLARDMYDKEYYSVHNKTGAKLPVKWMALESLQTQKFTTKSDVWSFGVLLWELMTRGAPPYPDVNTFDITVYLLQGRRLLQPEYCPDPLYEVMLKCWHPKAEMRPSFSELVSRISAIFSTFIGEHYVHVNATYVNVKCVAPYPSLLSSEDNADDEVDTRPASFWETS
Sequence of Interleukin-1 receptor-associated kinase 4 (Q9NWZ3 whole entry): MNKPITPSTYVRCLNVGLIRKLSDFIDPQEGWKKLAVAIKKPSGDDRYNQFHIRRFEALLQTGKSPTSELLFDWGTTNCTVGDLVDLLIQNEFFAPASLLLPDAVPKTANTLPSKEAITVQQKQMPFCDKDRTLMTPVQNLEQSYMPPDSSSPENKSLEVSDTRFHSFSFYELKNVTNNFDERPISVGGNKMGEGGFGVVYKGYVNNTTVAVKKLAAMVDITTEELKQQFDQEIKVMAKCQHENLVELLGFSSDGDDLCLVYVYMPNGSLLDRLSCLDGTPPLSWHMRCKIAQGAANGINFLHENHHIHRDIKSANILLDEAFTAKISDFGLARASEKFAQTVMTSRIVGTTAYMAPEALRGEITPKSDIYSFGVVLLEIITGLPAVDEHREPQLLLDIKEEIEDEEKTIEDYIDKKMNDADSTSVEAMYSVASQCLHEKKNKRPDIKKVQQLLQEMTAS
Sequence of RAC-alpha serine/threonine-protein kinase (P31749 whole entry): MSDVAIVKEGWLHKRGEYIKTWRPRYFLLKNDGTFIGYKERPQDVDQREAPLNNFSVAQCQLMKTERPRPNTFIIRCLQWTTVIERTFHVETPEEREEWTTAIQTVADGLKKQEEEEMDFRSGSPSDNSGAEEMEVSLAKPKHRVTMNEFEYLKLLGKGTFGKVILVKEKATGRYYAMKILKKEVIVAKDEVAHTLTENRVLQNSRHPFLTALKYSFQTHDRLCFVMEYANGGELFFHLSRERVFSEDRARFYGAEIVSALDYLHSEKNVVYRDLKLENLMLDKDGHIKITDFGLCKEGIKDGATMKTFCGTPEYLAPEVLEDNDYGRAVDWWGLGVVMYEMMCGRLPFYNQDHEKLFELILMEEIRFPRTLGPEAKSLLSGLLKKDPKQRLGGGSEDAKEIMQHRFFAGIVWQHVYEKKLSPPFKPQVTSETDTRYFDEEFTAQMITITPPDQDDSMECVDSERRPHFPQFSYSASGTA
Sequence of Inhibitor of nuclear factor kappa-B kinase subunit beta (O14920 whole entry): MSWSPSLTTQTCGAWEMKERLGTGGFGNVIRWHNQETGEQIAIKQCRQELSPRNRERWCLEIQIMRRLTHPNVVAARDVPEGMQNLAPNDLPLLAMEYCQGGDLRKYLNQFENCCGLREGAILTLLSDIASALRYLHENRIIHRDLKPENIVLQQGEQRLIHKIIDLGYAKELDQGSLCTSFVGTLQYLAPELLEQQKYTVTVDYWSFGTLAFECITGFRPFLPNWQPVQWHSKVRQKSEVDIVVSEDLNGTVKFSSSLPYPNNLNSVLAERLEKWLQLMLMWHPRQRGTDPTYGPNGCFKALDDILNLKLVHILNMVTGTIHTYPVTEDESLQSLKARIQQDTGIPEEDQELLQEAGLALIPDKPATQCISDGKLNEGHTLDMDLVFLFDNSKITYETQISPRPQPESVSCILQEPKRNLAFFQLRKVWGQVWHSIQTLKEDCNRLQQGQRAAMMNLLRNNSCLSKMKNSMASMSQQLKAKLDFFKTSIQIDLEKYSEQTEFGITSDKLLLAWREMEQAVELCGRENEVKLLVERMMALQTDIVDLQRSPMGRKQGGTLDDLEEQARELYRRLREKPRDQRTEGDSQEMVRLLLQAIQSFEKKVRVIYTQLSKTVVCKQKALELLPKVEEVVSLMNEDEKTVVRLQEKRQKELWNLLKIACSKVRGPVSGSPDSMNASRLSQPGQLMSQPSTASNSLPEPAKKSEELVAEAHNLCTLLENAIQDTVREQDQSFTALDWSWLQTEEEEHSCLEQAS
Sequence of Mitogen-activated protein kinase 11 (Q15759 whole entry): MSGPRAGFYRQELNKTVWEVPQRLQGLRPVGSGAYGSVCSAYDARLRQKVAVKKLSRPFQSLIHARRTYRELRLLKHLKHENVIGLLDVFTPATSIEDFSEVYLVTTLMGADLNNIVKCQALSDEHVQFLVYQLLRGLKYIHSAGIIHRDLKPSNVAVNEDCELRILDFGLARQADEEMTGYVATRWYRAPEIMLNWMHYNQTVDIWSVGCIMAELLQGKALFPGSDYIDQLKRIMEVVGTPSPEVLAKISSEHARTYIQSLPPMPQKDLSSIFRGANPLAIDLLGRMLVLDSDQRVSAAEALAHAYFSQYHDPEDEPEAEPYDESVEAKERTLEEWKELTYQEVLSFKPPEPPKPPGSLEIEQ

CC(=O)c1ccc(N2CCN(C(=O)CN3CCC(C(=O)Nc4ccc(O)c(Cl)c4)C3)CC2)cc1 (racemic)
Activity [1]: inactive | pIC50 [2]: 5.38 | Activity [3]: inactive | pKd [4]: 6.82 | pIC50 [5]: 5.92 | pKd [6]: 6.57

CC(=O)c1ccc(N2CCN(C(=O)CN3CC[C@@H](C(=O)Nc4ccc(O)c(Cl)c4)C3)CC2)cc1
pIC50 [7]: < 4.52 | Activity [1]: inactive | inhibition [8]: Dose-dependent effect | pIC50 [9]: < 4.30 | pIC50 [10]: < 4.52 | pIC50 [2]: 5.59 | pIC50 [11]: < 4.30 | pIC50 [12]: < 4.52 | pIC50 [13]: 4.54 | pIC50 [14]: < 4.52 | pIC50 [15]: 4.57 | pIC50 [16]: < 4.52 | pIC50 [17]: < 4.30 | pIC50 [18]: < 4.52 | pIC50 [19]: < 4.52 | pIC50 [20]: < 4.52 | Activity [3]: inactive | pIC50 [21]: < 4.52 | pKd [4]: 7.30 | pIC50 [22]: < 4.30 | pIC50 [23]: 4.94 | inhibition [24]: Dose-dependent effect | pIC50 [25]: < 4.52 | pIC50 [26]: < 4.70 | pIC50 [27]: 4.97 | pIC50 [28]: < 4.30 | pIC50 [5]: 6.44 | pIC50 [29]: < 4.52 | pIC50 [30]: < 4.00 | pIC50 [31]: < 4.52 | pKd [6]: 6.85 | pIC50 [32]: < 4.52 | pIC50 [33]: < 4.52 | pIC50 [34]: < 4.52 | pIC50 [35]: < 4.30 | pIC50 [36]: < 4.52 | pIC50 [37]: < 4.52 | pIC50 [38]: < 4.52 | pIC50 [39]: < 4.30 | pIC50 [40]: < 4.52

CC(=O)c1ccc(N2CCN(C(=O)CN3CC[C@@H](C(=O)Nc4ccc(O)c(C)c4)C3)CC2)cc1
Activity [1]: inactive | pIC50 [2]: 5.60 | Activity [3]: inactive | pIC50 [5]: 5.38

O=C(NOC[C@H](O)CO)c1ccc(F)c(F)c1Nc1ccc(I)cc1F [MIRDAMETINIB]
pIC50 [2]: < 4.40 | pKd [4]: < 5.00 | pIC50 [5]: 7.60 | pKd [6]: < 5.00

CC(=O)c1ccc(N2CCN(C(=O)CN3CC[C@@H](C(=O)Nc4ccc(O)c(Br)c4)C3)CC2)cc1
Activity [1]: inactive | pIC50 [2]: 5.44 | Activity [3]: inactive | pIC50 [5]: 6.36

CC(=O)c1ccc(N2CCN(C(=O)CN3CC[C@@H](C(=O)Nc4cc(Cl)c(O)c(Cl)c4)C3)CC2)cc1
Activity [1]: inactive | Activity [3]: inactive | pKd [4]: < 5.00 | pIC50 [5]: < 5.00 | pKd [6]: < 5.00

O=C(Nc1ccc(O)c(Cl)c1)[C@@H]1CCN(CC(=O)N2CCN(c3ccc(-c4ccccc4)cc3)CC2)C1
Activity [1]: inactive | pIC50 [2]: 5.36 | Activity [3]: inactive | pKd [4]: 6.82 | pIC50 [5]: 5.25 | pKd [6]: 6.14

O=C(Nc1ccc(O)c(Cl)c1)[C@@H]1CCN(CC(=O)N2CCN(c3nc4ccccc4s3)CC2)C1
Activity [1]: inactive | pIC50 [2]: 5.80 | Activity [3]: inactive | pKd [4]: 6.77 | pIC50 [5]: 6.32 | pKd [6]: 6.57

O=C(Nc1ccc(O)c(Cl)c1)[C@@H]1CCN(CC(=O)N2CCN(c3ccc(-c4ccsc4)cc3)CC2)C1
Activity [1]: inactive | pIC50 [2]: 4.70 | Activity [3]: inactive | pKd [4]: 6.54 | pIC50 [5]: 5.68 | pKd [6]: 6.01

O=C(Nc1ccc(O)cc1)C1CCN(CC(=O)N2CCN(c3cccc(Cl)c3)CC2)C1 (racemic)
Activity [1]: inactive | pIC50 [2]: 4.91 | Activity [3]: inactive | pKd [4]: 6.04 | pIC50 [5]: 5.47 | pKd [6]: 5.78

CC(=O)c1ccc(N2CCN(C(=O)CN3CC[C@@H](C(=O)Nc4ccc(O)cc4Cl)C3)CC2)cc1
Activity [1]: inactive | pIC50 [2]: 4.30 | Activity [3]: inactive | pKd [4]: < 5.00 | pIC50 [5]: 4.90 | pKd [6]: < 5.00

O=C(Nc1ccc(O)c(Cl)c1)[C@@H]1CCN(CC(=O)N2CCN(c3cccc(Cl)c3)CC2)C1
Activity [1]: inactive | pIC50 [2]: 5.68 | Activity [3]: inactive | pKd [4]: 7.15 | pIC50 [5]: 6.15 | pKd [6]: 6.82

O=C(Nc1ccc(O)c(Cl)c1)[C@@H]1CCN(CC(=O)N2CCN(c3ccc(Br)cc3)CC2)C1
Activity [1]: inactive | pIC50 [2]: 5.09 | Activity [3]: inactive | pKd [4]: 6.03 | pIC50 [5]: 5.30 | pKd [6]: 5.58

CC(=O)c1ccc(N2CCN(C(=O)CN3CC[C@H](C(=O)Nc4ccc(O)c(Cl)c4)C3)CC2)cc1
Activity [1]: inactive | pIC50 [2]: 4.49 | Activity [3]: inactive | pKd [4]: 6.44 | pIC50 [5]: 5.44 | pKd [6]: 6.06

CC(=O)c1ccc(N2CCN(C(=O)CN3CCC(C(=O)Nc4ccc(O)cc4)C3)CC2)cc1 (racemic)
Activity [1]: inactive | pIC50 [2]: 4.73 | Activity [3]: inactive | pKd [4]: 5.97 | pIC50 [5]: 5.40 | pKd [6]: 5.72

O=C(Nc1ccc(O)c(Cl)c1)[C@@H]1CCN(CC(=O)N2CCN(c3ccc(-c4ccoc4)cc3)CC2)C1
Activity [1]: inactive | pIC50 [2]: 5.26 | Activity [3]: inactive | pKd [4]: 6.92 | pIC50 [5]: 5.85 | pKd [6]: 6.48

CC(=O)c1ccc(N2CCN(C(=O)CN3CC[C@@H](C(=O)Nc4ccc(O)c(F)c4)C3)CC2)cc1
Activity [1]: inactive | pIC50 [2]: 4.94 | Activity [3]: inactive | pKd [4]: 6.55 | pIC50 [5]: 5.89 | pKd [6]: 6.20
